Experimental data taken from ChEMBL document CHEMBL4622928, “Discovery of 5-(4-methylpiperazin-1-yl)-2-nitroaniline derivatives as a new class of SIRT6 inhibitors” (Bioorg Med Chem Lett, 2020).

Experiments:
[1] = Toxicity in mouse assessed as change in blood glucose level
Procedure, shortened: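 Normal (non-diabetic) mice were dosed, and blood glucose and body weight were tracked over the study.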

[2] = target: T1, NAD-dependent protein deacetylase sirtuin-3, mitochondrial (Homo sapiens, UniProt Q9NTG7); assay: Inhibition of SIRT3 (unknown origin)
T1 sequence (Q9NTG7 whole entry): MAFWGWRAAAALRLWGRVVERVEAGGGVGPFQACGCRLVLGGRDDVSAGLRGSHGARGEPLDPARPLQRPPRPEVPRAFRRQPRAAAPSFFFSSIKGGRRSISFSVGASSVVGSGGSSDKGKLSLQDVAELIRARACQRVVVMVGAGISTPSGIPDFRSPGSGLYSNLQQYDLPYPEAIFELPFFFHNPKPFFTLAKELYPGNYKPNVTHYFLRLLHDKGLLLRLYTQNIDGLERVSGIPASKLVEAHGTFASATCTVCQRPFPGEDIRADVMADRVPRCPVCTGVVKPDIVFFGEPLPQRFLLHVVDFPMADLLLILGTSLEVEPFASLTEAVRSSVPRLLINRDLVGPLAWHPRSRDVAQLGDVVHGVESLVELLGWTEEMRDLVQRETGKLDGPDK
Procedure, shortened: (§1)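 Each deacetylase was run in a Fluor de Lys (FDL) fluorogenic deacetylation assay as a selectivity screen, with compound tested at concentrations up to 200 μM. IC50 was estimated from the dose-response.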

[3] = target: Histone deacetylase 1 (Homo sapiens, UniProt Q13547); assay: Inhibition of HDAC1 (unknown origin); procedure, shortened: as §1
Chain of Histone deacetylase 1 (Q13547 whole entry): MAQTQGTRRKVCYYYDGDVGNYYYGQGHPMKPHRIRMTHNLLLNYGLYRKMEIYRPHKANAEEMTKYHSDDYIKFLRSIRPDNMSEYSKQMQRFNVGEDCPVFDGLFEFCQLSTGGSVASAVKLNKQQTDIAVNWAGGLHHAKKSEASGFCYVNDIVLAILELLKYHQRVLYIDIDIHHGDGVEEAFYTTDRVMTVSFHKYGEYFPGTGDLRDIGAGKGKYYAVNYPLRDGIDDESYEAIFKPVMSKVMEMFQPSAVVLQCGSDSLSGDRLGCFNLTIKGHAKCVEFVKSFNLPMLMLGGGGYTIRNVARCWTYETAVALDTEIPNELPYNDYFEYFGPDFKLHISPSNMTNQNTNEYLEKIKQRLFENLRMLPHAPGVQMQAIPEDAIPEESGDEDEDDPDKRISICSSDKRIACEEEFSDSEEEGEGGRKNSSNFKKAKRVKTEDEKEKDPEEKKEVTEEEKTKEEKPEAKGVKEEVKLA

[4] = target: Histone deacetylase 2 (Homo sapiens, UniProt Q92769); assay: Inhibition of HDAC2 (unknown origin); procedure, shortened: as §1
Chain of Histone deacetylase 2 (Q92769 whole entry): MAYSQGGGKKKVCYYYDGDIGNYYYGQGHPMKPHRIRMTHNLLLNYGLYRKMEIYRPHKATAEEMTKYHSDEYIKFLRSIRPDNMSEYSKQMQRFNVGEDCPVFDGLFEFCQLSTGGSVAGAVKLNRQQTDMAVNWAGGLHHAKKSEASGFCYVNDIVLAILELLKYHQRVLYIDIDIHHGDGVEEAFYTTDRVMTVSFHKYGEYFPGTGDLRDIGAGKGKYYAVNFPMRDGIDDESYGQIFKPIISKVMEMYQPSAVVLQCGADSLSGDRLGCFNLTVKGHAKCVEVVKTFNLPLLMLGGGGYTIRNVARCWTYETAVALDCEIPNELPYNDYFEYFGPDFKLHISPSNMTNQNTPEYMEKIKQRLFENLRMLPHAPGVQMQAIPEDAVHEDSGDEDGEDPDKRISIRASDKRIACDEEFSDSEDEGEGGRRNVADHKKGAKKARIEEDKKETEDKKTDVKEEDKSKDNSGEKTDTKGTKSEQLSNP

[5] = target: Histone deacetylase 5 (Homo sapiens, UniProt Q9UQL6); assay: Inhibition of HDAC5 (unknown origin); procedure, shortened: as §1
Chain of Histone deacetylase 5 (Q9UQL6 whole entry): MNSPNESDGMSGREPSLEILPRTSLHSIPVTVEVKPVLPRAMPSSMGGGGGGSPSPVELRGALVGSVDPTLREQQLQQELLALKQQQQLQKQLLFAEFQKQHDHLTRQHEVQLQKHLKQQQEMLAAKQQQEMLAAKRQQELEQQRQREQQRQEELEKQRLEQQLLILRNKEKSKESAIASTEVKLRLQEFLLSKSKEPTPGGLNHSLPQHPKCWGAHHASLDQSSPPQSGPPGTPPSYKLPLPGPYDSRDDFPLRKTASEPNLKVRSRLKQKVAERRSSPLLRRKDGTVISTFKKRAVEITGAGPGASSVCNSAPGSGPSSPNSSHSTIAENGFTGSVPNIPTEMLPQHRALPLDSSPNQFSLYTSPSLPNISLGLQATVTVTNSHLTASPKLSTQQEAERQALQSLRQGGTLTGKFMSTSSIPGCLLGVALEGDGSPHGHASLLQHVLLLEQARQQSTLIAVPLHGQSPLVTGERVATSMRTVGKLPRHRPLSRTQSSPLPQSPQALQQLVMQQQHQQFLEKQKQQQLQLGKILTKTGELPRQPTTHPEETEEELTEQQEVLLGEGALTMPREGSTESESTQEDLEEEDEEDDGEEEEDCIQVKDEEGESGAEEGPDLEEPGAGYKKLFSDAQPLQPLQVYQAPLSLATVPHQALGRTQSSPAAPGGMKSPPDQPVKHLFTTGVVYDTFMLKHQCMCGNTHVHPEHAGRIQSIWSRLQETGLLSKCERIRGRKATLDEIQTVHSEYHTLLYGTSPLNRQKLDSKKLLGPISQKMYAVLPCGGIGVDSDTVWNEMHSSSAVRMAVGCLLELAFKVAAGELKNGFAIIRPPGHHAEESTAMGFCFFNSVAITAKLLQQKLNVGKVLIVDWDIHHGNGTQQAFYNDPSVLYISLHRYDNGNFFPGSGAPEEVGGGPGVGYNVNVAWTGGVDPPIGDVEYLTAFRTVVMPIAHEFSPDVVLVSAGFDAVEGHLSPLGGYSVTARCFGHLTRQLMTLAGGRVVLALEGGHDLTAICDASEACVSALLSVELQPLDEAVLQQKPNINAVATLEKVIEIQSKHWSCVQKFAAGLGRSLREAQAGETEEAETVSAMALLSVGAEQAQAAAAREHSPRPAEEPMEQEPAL

[6] = target: T2, Histone deacetylase 7 (Homo sapiens, UniProt Q8WUI4); assay: Inhibition of HDAC7 (unknown origin); procedure, shortened: as §1
T2 sequence (Q8WUI4 whole entry): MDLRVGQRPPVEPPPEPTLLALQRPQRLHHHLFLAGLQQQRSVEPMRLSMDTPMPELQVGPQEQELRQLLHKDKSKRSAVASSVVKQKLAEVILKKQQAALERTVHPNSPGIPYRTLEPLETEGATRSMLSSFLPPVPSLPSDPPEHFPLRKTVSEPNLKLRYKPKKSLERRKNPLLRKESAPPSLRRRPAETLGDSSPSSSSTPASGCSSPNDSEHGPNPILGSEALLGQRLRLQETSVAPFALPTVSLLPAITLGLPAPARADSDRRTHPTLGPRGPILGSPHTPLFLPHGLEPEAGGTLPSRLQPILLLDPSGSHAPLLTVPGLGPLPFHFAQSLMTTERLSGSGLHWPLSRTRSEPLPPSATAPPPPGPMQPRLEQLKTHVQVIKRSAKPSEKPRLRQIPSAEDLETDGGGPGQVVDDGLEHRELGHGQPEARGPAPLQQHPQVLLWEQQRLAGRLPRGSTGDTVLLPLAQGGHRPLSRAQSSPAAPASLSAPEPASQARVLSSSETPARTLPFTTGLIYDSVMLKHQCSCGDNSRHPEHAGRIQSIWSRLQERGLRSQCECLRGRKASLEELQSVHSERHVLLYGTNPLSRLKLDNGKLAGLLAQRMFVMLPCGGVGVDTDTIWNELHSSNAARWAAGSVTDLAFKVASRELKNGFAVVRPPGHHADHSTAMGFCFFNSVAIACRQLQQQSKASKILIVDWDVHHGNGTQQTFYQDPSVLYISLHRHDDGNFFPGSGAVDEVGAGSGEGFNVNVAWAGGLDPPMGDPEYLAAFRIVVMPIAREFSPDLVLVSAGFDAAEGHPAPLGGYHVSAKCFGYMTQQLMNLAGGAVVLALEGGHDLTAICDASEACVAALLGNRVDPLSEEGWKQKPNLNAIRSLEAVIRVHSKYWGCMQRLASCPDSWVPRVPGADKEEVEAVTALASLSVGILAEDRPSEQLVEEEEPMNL

[7] = target: T3, Polyamine deacetylase HDAC10 (Homo sapiens, UniProt Q969S8); assay: Inhibition of HDAC10 (unknown origin); procedure, shortened: as §1
T3 sequence (Q969S8 whole entry): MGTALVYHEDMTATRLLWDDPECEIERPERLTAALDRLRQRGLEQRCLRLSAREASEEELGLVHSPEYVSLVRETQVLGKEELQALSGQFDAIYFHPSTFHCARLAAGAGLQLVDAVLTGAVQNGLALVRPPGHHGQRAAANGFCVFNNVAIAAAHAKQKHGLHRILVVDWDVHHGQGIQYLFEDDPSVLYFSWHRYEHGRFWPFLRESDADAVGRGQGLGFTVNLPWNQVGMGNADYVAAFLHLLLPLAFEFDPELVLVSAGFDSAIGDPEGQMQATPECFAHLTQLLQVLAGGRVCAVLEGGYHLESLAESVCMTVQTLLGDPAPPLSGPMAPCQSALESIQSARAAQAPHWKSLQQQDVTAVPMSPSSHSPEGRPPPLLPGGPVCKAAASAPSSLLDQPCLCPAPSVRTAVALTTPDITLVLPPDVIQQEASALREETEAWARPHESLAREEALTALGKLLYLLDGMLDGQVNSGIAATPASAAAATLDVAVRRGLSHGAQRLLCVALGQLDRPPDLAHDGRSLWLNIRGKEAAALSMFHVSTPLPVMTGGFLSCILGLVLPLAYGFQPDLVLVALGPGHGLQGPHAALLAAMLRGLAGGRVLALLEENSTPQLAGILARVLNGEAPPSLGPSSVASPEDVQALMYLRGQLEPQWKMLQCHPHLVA

[8] = target: NAD-dependent protein deacylase sirtuin-6 (Homo sapiens, UniProt Q8N6T7); assay: Inhibition of SIRT6 in human BxPC3 cells assessed as increase in […] expression measured after 48 hrs by Western blot analysis; assay type: cell-based; conditions: BXPC-3
Chain of NAD-dependent protein deacylase sirtuin-6 (Q8N6T7 whole entry): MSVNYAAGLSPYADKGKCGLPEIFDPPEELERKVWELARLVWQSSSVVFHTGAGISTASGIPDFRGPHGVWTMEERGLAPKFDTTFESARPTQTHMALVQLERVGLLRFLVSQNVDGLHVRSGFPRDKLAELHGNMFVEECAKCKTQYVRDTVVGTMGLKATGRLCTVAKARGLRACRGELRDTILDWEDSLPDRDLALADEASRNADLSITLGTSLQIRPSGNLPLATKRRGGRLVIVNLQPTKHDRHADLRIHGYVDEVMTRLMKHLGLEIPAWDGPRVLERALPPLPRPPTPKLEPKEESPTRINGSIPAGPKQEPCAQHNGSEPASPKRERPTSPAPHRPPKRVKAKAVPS
Procedure, shortened: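 BxPC-3 cells were exposed to 0.78, 1.56, 3.13, 6.25, 12.5 and 25 μM compound for 48 h. Histone H3K9ac and H3K18ac levels were then assessed by western blot, with β-actin as the loading control. Acetylation increase is read as cellular SIRT6 deacetylase inhibition.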

[9] = system: BXPC-3; assay: Upregulation of GLUT1 expression in human BxPC3 cells measured after 72 hrs by Western blot analysis; assay type: functional, cell-based
Procedure, shortened: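 BxPC-3 cells were exposed to 1.25, 2.5, 5 and 10 μM compound for 72 h. GLUT1 protein was then detected by western blot, with α-tubulin as loading control.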

CN1CCN(c2ccc([N+](=O)[O-])c(N)c2)CC1
Activity [1]: Non-Toxic | IC50 [2]: > 200 µM | IC50 [3]: > 200 µM | IC50 [4]: > 200 µM | IC50 [5]: > 200 µM | IC50 [6]: > 200 µM | IC50 [7]: > 200 µM | inhibition [8]: Dose-dependent effect | Activity [9]: Dose-dependent effect
